From ChEMBL document CHEMBL1125290, “Bis basic substituted diaminobenzobisthiazoles as potential antiarthritic agents” (1992)
Where “and” joins values, the source holds several entries; their conditions need not be identical. Equal entries are not always repeated.

Columns and labels:
Rattus norvegicus [1] = assay: Antiinflammatory activity against carrageenan induced rat paw edema (CPE), dosed orally; type: functional
In short: (§1)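 Male Sprague–Dawley rats (150 ± 10 g), five per group. Compound or vehicle given orally in 0.5% methylcellulose 1 h before subplantar injection of 0.1 mL 1% carrageenan in saline into the right hind paw. Paw volume measured by mercury displacement before dosing and 3 h after carrageenan; the difference is the edema volume. ANOVA with Dunnett's t test.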

Rattus norvegicus [2] = assay: Antiinflammatory activity against D-adjuvant arthritis in uninjected rat paw at the dose of 200 mg/kg by oral administration; type: functional
Rattus norvegicus [3] = assay: Antiinflammatory activity against D-adjuvant arthritis in injected rat paw at the dose of 200 mg/kg by oral administration; type: functional
Rattus norvegicus [4] = species on record: Rattus norvegicus; assay: Antiinflammatory activity in D-adjuvant induced arthritis in rat measured by the change in body weight; type: functional; design: concentration or dose not given beside the values
Rattus norvegicus [5] = assay: Antiinflammatory activity against D-adjuvant arthritis in injected rat paw at the dose of 100 mg/kg by oral administration; type: functional
Rattus norvegicus [6] = assay: Antiinflammatory activity against D-adjuvant arthritis in uninjected rat paw at the dose of 100 mg/kg by oral administration; type: functional
Rattus norvegicus [7] = assay: Antiinflammatory activity against D-adjuvant arthritis in uninjected rat paw at the dose of 50 mg/kg by oral administration; type: functional
In short: (§2)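 Rat developing adjuvant arthritis screen with oral dosing on a prophylactic protocol. Percent change in body weight versus untreated animals was recorded as a preliminary toxicity sign. Significance was assessed against controls by two-tailed Student's t test, p < 0.05.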

Rattus norvegicus [8] = assay: Antiinflammatory activity against D-adjuvant arthritis in injected rat paw at the dose of 50 mg/kg by oral administration; type: functional
Rattus norvegicus [9] = assay: Antiinflammatory activity dosed orally against D-adjuvant arthritis in rat.; type: functional
Rattus norvegicus [10] = assay: Antiinflammatory activity dosed orally against carrageenan induced rat paw edema(CPE); type: functional; in short: as §1
Rattus norvegicus [11] = assay: Antiinflammatory activity dosed orally against D-adjuvant arthritis in uninjected rat paw at 50 mg/kg; type: functional; details: route oral
Mus musculus [12] = assay: Percent suppression of plaque forming cells in spleen cell suspension at a dose of 100 mg/kg, po. in AKR mice, p<0.05; type: functional
Mus musculus [13] = assay: Percent suppression of plaque forming cells in spleen cell suspension at a dose of 200 mg/kg, po. in AKR mice, p<0.05; type: functional
Mus musculus [14] = assay: Percent suppression of plaque forming cells in spleen cell suspension at a dose of 50 mg/kg, po. in AKR mice, p<0.05; type: functional
Rattus norvegicus [15] = assay: Antiinflammatory activity against D-adjuvant arthritis in uninjected rat paw at the dose of 10 mg/kg by oral administration; type: functional
Rattus norvegicus [16] = assay: Antiinflammatory activity against D-adjuvant arthritis in injected rat paw at the dose of 10 mg/kg by oral administration; type: functional
Rattus norvegicus [17] = assay: Antiinflammatory activity dosed orally against carrageenan induced rat paw edema(CPE).value in the parentheses is the dose(mg/kg).; type: functional; in short: as §1
Rattus norvegicus [18] = assay: Antiinflammatory activity against D-adjuvant arthritis in injected rat paw at the dose of 25 mg/kg by oral administration; type: functional
Rattus norvegicus [19] = assay: Antiinflammatory activity against D-adjuvant arthritis in uninjected rat paw at the dose of 25 mg/kg by oral administration; type: functional
Rattus norvegicus [20] = assay: Antiinflammatory activity against D-adjuvant arthritis in injected rat paw at the dose of 5 mg/kg by oral administration; type: functional
Rattus norvegicus [21] = assay: Antiinflammatory activity against D-adjuvant arthritis in uninjected rat paw at the dose of 5 mg/kg by oral administration; type: functional
Rattus norvegicus [22] = assay: Antiinflammatory activity dosed orally against D-adjuvant arthritis in rat measured by the change in the weight of the body; type: functional
Rattus norvegicus [23] = assay: Antiinflammatory activity against D-adjuvant arthritis in injected rat paw at the dose of 2.5 mg/kg by oral administration; type: functional
In short: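 Rats dosed orally in a developing adjuvant arthritis screen; swelling of the adjuvant-injected paw scored against untreated arthritic controls. Significance by two-tailed Student's t test, p < 0.05. Percent change in body weight versus untreated animals recorded as a preliminary toxicity indication.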

Rattus norvegicus [24] = assay: Antiinflammatory activity against D-adjuvant arthritis in uninjected rat paw at the dose of 1.0 mg/kg by oral administration; details: read-out: Inhibition
Rattus norvegicus [25] = assay: Antiinflammatory activity against D-adjuvant arthritis in injected rat paw at the dose of 1.0 mg/kg by oral administration; type: functional; in short: as §2

| Compound | Inhibition (Rattus norvegicus [1]) [%] | Activity (Rattus norvegicus [4]) [%] | inhibition in vivo at 50 mg/kg (Rattus norvegicus [7]) [%] | inhibition in vivo at 50 mg/kg (Rattus norvegicus [8]) [%] | also measured |
| --- | --- | --- | --- | --- | --- |
| Nc1nc2c(Br)c3nc(N)sc3cc2s1 | 33 | 10 | – | – | inhibition in vivo at 200 mg/kg (Rattus norvegicus [2]): 37%; inhibition in vivo at 200 mg/kg (Rattus norvegicus [3]): 47% |
| CCC1CCCCN1CC(=O)Nc1nc2cc3nc(NC(=O)CN4CCCCC4CC)sc3cc2s1 (stereo not drawn) | 12 | -1 | – | – | inhibition in vivo at 200 mg/kg (Rattus norvegicus [2]): 65%; inhibition in vivo at 200 mg/kg (Rattus norvegicus [3]): 34% |
| O=C(CN1CCSCC1)Nc1nc2cc3nc(NC(=O)CN4CCSCC4)sc3cc2s1 | 7 | 6 | – | – | inhibition in vivo at 200 mg/kg (Rattus norvegicus [2]): 43%; inhibition in vivo at 200 mg/kg (Rattus norvegicus [3]): 0% |
| Nc1nc2c(Cl)c3nc(N)sc3c(C(F)(F)F)c2s1 | 13 | 3 | – | – | inhibition in vivo at 200 mg/kg (Rattus norvegicus [2]): 12%; inhibition in vivo at 200 mg/kg (Rattus norvegicus [3]): 0% |
| CCN(CC)CC(=O)Nc1nc2c(cc(Cl)c3nc(NC(=O)CN(CC)CC)sc32)s1 | 35 | -58 | – | – | inhibition in vivo at 100 mg/kg (Rattus norvegicus [5]): 0%; inhibition in vivo at 100 mg/kg (Rattus norvegicus [6]): 62% |
| CCN(CC)CCC(=O)Nc1nc2cc3nc(NC(=O)CCN(CC)CC)sc3cc2s1 | – | – | 48 | 29 | Body weight change (Rattus norvegicus [9]): -5%; Inhibition (Rattus norvegicus [10]): 16% |
| CC1CCCN(CC(=O)Nc2nc3cc4nc(NC(=O)CN5CCCC(C)C5)sc4cc3s2)C1 (stereo not drawn) | 19 | 6 | – | – | inhibition in vivo at 200 mg/kg (Rattus norvegicus [2]): 63%; inhibition in vivo at 200 mg/kg (Rattus norvegicus [3]): 34% |
| CCN(CC)CCNc1nc2cc3nc(NCCN(CC)CC)sc3cc2s1 | 14 | 3 | – | – | inhibition in vivo at 100 mg/kg (Rattus norvegicus [5]): 33%; inhibition in vivo at 100 mg/kg (Rattus norvegicus [6]): 0% |
| CCN(CC)CC(=O)Nc1nc2cc3nc(NC(=O)CN(CC)CC)sc3cc2s1 | 9 | – | 98 | 76 | inhibition in vivo at 50 mg/kg (Rattus norvegicus [11]): 98%; Activity (Mus musculus [12]): 82%; Activity (Mus musculus [13]): 83%; Activity (Mus musculus [14]): 67% |
| CCN(CC)CC(=O)N(CC)c1nc2cc3nc(N(CC)C(=O)CN(CC)CC)sc3cc2s1 | 18 | -4 | 0 | 14 | – |
| O=C(O)CNc1nc2cc3nc(NCC(=O)O)sc3cc2s1 | 2 | -25 | – | – | inhibition in vivo at 200 mg/kg (Rattus norvegicus [2]): 2%; inhibition in vivo at 200 mg/kg (Rattus norvegicus [3]): 0% |
| O=C(CN1CCCCC1CC1CCCCC1)Nc1nc2cc3nc(NC(=O)CN4CCCCC4CC4CCCCC4)sc3cc2s1 (stereo not drawn) | 0 | 1 | 0 | 0 | – |
| Nc1nc2cc3nc(N)sc3cc2s1 | 60 | -20 | – | – | inhibition in vivo at 100 mg/kg (Rattus norvegicus [5]): 79%; inhibition in vivo at 100 mg/kg (Rattus norvegicus [6]): 92% |
| CCN(CC)CC(=O)Nc1nc2c(Cl)c3nc(NC(=O)CN(CC)CC)sc3c(Cl)c2s1 | 19 | -33 | – | – | inhibition in vivo at 10 mg/kg (Rattus norvegicus [15]): 71%; inhibition in vivo at 10 mg/kg (Rattus norvegicus [16]): 30% |
| N#Cc1c2sc(N)nc2c(Cl)c2nc(N)sc12 | 7 | 3 | – | – | inhibition in vivo at 200 mg/kg (Rattus norvegicus [2]): 37%; inhibition in vivo at 200 mg/kg (Rattus norvegicus [3]): 47% |
| CC1CCC(NCC(=O)Nc2nc3cc4nc(NC(=O)CNC5CCC(C)CC5)sc4cc3s2)CC1 (stereo not drawn) | – | -4 | 54 | 21 | Inhibition (Rattus norvegicus [17]): 3% |

| Compound | Inhibition (Rattus norvegicus [1]) [%] | Activity (Rattus norvegicus [4]) [%] | inhibition in vivo at 50 mg/kg (Rattus norvegicus [7]) [%] | inhibition in vivo at 50 mg/kg (Rattus norvegicus [8]) [%] | also measured |
| --- | --- | --- | --- | --- | --- |
| CCN(CC)C(=O)CNc1nc2cc3nc(NCC(=O)N(CC)CC)sc3cc2s1 | 5 | -18 | 55 | 58 | – |
| CCN(CC)CC(=O)Nc1nc2cc3nc(NC(=O)CCl)sc3cc2s1 | – | – | 0 | 38 | Body weight change (Rattus norvegicus [9]): -16%; Inhibition (Rattus norvegicus [10]): 25% |
| CCN(CC)CC(=O)Nc1nc2cc3nc(N)sc3cc2s1 | 13 | -20 | 61 | 34 | – |
| Nc1nc2cc3sc(N)nc3cc2s1 | 4 | -30 | – | – | inhibition in vivo at 10 mg/kg (Rattus norvegicus [15]): 100%; inhibition in vivo at 10 mg/kg (Rattus norvegicus [16]): 88% |
| CN(CC(=O)Nc1nc2cc3nc(NC(=O)CN(C)C4CCCCC4)sc3cc2s1)C1CCCCC1.Cl.Cl | 6 | -4 | – | – | inhibition in vivo at 100 mg/kg (Rattus norvegicus [5]): 32%; inhibition in vivo at 100 mg/kg (Rattus norvegicus [6]): 27% |
| CCN(CC)CC(=O)Nc1nc2cc3nc(NC(=O)CN(CC)CC)sc3c(C)c2s1.Cl.Cl | 8 | -37 | 100 | 59 | – |
| Cl.Cl.O=C(CN1CCCCC1)Nc1nc2cc3nc(NC(=O)CN4CCCCC4)sc3cc2s1 | 0.8 | -6 | – | – | inhibition in vivo at 200 mg/kg (Rattus norvegicus [2]): 79%; inhibition in vivo at 200 mg/kg (Rattus norvegicus [3]): 56% |
| CCN(CC)CC(=O)Nc1nc2c(C(F)(F)F)c3nc(NC(=O)CN(CC)CC)sc3c(Cl)c2s1.Cl.Cl | 18 | -22 | – | – | inhibition in vivo at 25 mg/kg (Rattus norvegicus [18]): 57%; inhibition in vivo at 25 mg/kg (Rattus norvegicus [19]): 100% |
| CCN(CC)CC(=O)N(C)c1nc2cc3nc(N(C)C(=O)CN(CC)CC)sc3cc2s1.Cl.Cl | 16 | -16 | 16 | 0 | – |
| CCN(CC)CC(=O)Nc1nc2cc3sc(NC(=O)CN(CC)CC)nc3cc2s1.Cl.Cl | 9 | -33 | – | – | inhibition in vivo at 5 mg/kg (Rattus norvegicus [20]): 11%; inhibition in vivo at 5 mg/kg (Rattus norvegicus [21]): 0% |
| CCN(CC)C(C)C(=O)Nc1nc2cc3nc(NC(=O)C(C)N(CC)CC)sc3cc2s1.Cl.Cl (stereo not drawn) | – | – | 0 | 0 | Activity (Rattus norvegicus [22]): -19%; Inhibition (Rattus norvegicus [10]): 0% |
| CNc1nc2cc3nc(NC)sc3cc2s1.Cl.Cl | 24 | -30 | – | – | inhibition in vivo at 25 mg/kg (Rattus norvegicus [18]): 71%; inhibition in vivo at 25 mg/kg (Rattus norvegicus [19]): 100% |
| CCNCC(=O)Nc1nc2cc3nc(NC(=O)CNCC)sc3cc2s1.Cl.Cl | 21 | -28 | – | – | inhibition in vivo at 25 mg/kg (Rattus norvegicus [18]): 79%; inhibition in vivo at 25 mg/kg (Rattus norvegicus [19]): 100% |
| O=P1(N(CCCl)CCCl)NCCCO1 (stereo not drawn) [CYCLOPHOSPHAMIDE ANHYDROUS] | – | – | – | – | inhibition in vivo at 25 mg/kg (Rattus norvegicus [18]): 86%; Body weight change (Rattus norvegicus [9]): -19%; Inhibition (Rattus norvegicus [10]): 18%; inhibition in vivo at 25 mg/kg (Rattus norvegicus [19]): 100% |
| COc1ccc2c(c1)c(CC(=O)O)c(C)n2C(=O)c1ccc(Cl)cc1 [INDOMETHACIN] | – | – | – | – | inhibition in vivo at 2.5 mg/kg (Rattus norvegicus [23]): 71%; inhibition in vivo at 1 mg/kg (Rattus norvegicus [24]): 69%; inhibition in vivo at 1 mg/kg (Rattus norvegicus [25]): 61%; Body weight change (Rattus norvegicus [9]): 18% and 28%; Inhibition (Rattus norvegicus [10]): 63% and 34% |
